Screens deposited in PubChem by The Scripps Research Institute Molecular Screening Center.
Most compounds without a hit are left out; they make up all but 2.9% or so of the library.
OX1R antag-1: OX1R (HCRTR1) antagonists, primary screen, fluorescence, CHO/OX1R cells, Fluo-8 calcium, orexin A; Orexin/Hypocretin receptor type 1 (Homo sapiens), O43613; Fluo-8 calcium fluorescence; inhibition, % at 5 µM; 330,000 tested, 0.43% active;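 active means inhibition above its plate's threshold, mean inhibition of all tested compounds on the plate plus 3 SD, cut at about 37% in these data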
Target sequence (O43613 whole entry, looked up): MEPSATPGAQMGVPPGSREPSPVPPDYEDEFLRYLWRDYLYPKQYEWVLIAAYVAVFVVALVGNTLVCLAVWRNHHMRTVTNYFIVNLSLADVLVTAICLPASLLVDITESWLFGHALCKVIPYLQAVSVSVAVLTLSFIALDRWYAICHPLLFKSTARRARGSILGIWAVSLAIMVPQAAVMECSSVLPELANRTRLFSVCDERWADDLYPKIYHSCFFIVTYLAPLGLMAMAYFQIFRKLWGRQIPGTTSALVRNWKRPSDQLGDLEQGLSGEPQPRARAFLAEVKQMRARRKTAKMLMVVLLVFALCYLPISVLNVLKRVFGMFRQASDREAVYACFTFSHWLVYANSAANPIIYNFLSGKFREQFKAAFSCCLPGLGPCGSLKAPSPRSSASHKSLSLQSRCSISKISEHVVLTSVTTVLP
M1 ag parental: counter-screen for M1 agonists: effect in parental CHO-K1 cells. activation, % at 3 µM. Fluo-8 calcium fluorescence; scaled to maximal ATP response, vehicle zero. 360,000 tested, 0.48% active; in the data active means activation above about 15%;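 further: untransfected CHO-K1 host cells lacking M1 receptor as counterscreen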
M1 PAM parental: nonselective calcium activators in parental CHO-K1 cells, primary screen, counter-screen for M1 PAM project, cell-based, Fluo-8 calcium fluorescence, full deck, 1536-well | 360,000 tested, 0.02% active | ATP EC20; 0% at ATP EC20, 100% at ATP max | activation, % at 3 µM;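 active means activation above the run cutoff, the mean activation of all test compounds plus 3 SD, cut at about 40% in these data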;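 further: peak over basal fluorescence ratio in a 140 s read after ATP addition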
CHO-K1 Ca antag: nonselective inhibitor or artifact in parental CHO-K1 cells | inhibition, % at 3 µM | ATP-induced calcium, Fluo-8 fluorescence | 360,000 tested, 0.6% active;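 active means inhibition above a per-plate cutoff, the plate's mean sample inhibition plus 3 SD, cut at about 24% in these data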
OX1R antag-2: antagonists of human orexin 1 receptor (OX1R). Orexin/Hypocretin receptor type 1 (Homo sapiens), O43613. OX1R-expressing cells, FRET antagonist read-out. inhibition, % at 6.6 µM. 330,000 tested, 1.8% active. AID 485270, 2010; in the data active means inhibition mostly above about 38%, no sharp cut-off; inactive means mostly below about 40%
CHO parental Ca: ATP-evoked calcium signal inhibitors, parental CHO, primary screen, counter-screen for OX1R antagonist project, cell-based, fluorescence, Fluo-8 calcium dye; AID 463079, 2010; inhibition, % at 5.6 µM; parental CHO-K1, ATP-induced calcium, Fluo-8 fluorescence; 330,000 tested, 0.63% active;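 active means inhibition above that plate's mean sample inhibition plus 3 SD, cut at about 26% in these data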
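Material – parental CHO cells · Reagent – ATP stimulus · Compound – single nominal dose of 5.6 µM per compound · Detection – Fluo-8 fluorescence · Read-out basis – percent inhibition of calcium signal · Controls – ATP-challenged DMSO wells low, unchallenged DMSO wells high · Repeats – no replicates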
OX1R Fluo8 conf: OX1R (HCRTR1) antagonists, confirmation, fluorescence, CHO/OX1R cells, Fluo-8 calcium, orexin A; 1,100 tested, 38% active; shares compounds with OX1R antag-1; orexin A calcium Fluo-8 fluorescence; inhibition, % at 5 µM; in the data active means inhibition above about 29%
CHO Ca triplic: ATP-evoked calcium inhibition in parental CHO, counter-screen for OX1R antagonist project, cell-based, fluorescence, CHO-K1, triplicate; shares compounds with OX1R antag-1; 1,100 tested, 9.3% active; AID 492965, 2010; inhibition, % at 5.6 µM; ATP-induced calcium, Fluo-8 fluorescence;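 active means inhibition above a per-plate limit, the mean inhibition of that plate's test compounds plus 3 SD, cut at about 25% in these data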
OX1R HTRF conf: OX1R (HCRTR1) antagonists, confirmation, cell-based, HTRF; shares compounds with OX1R antag-2; OX1R-expressing cells, HTRF antagonist assay; inhibition, % at 6.6 µM; 1,800 tested, 49% active; AID 492964, 2010; in the data active means inhibition above about 55%;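 further: CHO cells expressing OX1R stimulated with orexin A at about EC80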
CHO-K1 HTRF: signal inhibition in parental CHO-K1 cells, counter-screen for OX1R antagonist project, cell-based, HTRF; shares compounds with OX1R antag-2; HTRF counterscreen; inhibition, % at 6.6 µM; 1,800 tested, 48% active; in the data active means inhibition above about 17%
Large screens that a line does not name were inactive (follow-up assays come after a bar, where shown).

COc1ccc(CN(CC(O)COCc2ccccc2)S(=O)(=O)c2ccccc2Br)cc1OC (stereo not drawn)	OX1R antag-1 54.6, OX1R antag-2 46.2 | OX1R Fluo8 conf inactive | CHO Ca triplic inactive | OX1R HTRF conf 68.1 | CHO-K1 HTRF inactive
N#CC(=C1CCCC1)c1nc(-c2ccccc2O)cs1	OX1R antag-1 67, OX1R antag-2 93 | OX1R Fluo8 conf 54 | CHO Ca triplic inactive | OX1R HTRF conf 94 | CHO-K1 HTRF inactive
Cc1cc(C)c2c(=O)[nH]c(SCC(=O)N3CCCCC3)nc2n1	none
COc1ccc(-c2cc(-c3ccc(OC)c(OC)c3)n[nH]2)c(O)c1	none | OX1R Fluo8 conf inactive | CHO Ca triplic inactive
CCCn1c2ccccc2c2nc3ccccc3nc21	none | OX1R Fluo8 conf inactive | CHO Ca triplic inactive
CCn1c2ccccc2c2cc(N=C3SC(CC(=O)Nc4ccccc4OC)C(=O)N3CCOC)ccc21 (stereo not drawn)	OX1R antag-1 58, OX1R antag-2 77 | OX1R Fluo8 conf 52 | CHO Ca triplic inactive | OX1R HTRF conf 83 | CHO-K1 HTRF inactive
OC(CN1c2ccccc2Sc2ccccc21)Cn1nnc2ccccc21 (stereo not drawn)	OX1R antag-2 62.8 | OX1R Fluo8 conf 30.9 | CHO Ca triplic inactive | OX1R HTRF conf inactive | CHO-K1 HTRF inactive
Cc1ccc(-c2c(C(=O)N/N=C/c3ccc4c(c3)OCO4)nnn2-c2nonc2N)cc1	OX1R antag-2 74 | OX1R Fluo8 conf inactive | CHO Ca triplic inactive | OX1R HTRF conf 88 | CHO-K1 HTRF inactive
Nc1c(C(=O)c2ccc(Br)s2)oc2ccccc12	OX1R antag-2 77 | OX1R Fluo8 conf inactive | CHO Ca triplic inactive | OX1R HTRF conf 57 | CHO-K1 HTRF inactive
O=C(O)CCC(=O)Nc1ccc(SSc2ccc(NC(=O)CCC(=O)O)cc2)cc1	none
O=C1Nc2ccc(Br)cc2/C1=C/C(=O)c1ccc2c(c1)OCO2	none
N#Cc1ccccc1CSc1nc(N)cc(N)n1	none (no result: OX1R antag-1, OX1R antag-2, CHO parental Ca)
Fc1cccc(-c2cc3nc(-c4ccccc4)cc(N4CCC5(CC4)OCCO5)n3n2)c1	OX1R antag-1 45.6, OX1R antag-2 72.0 | OX1R Fluo8 conf 51.6 | CHO Ca triplic inactive | OX1R HTRF conf inactive | CHO-K1 HTRF inactive
CN1CCS/C1=C/C=C1\SC(=S)N(CC(=O)O)C1=O	M1 ag parental 26, OX1R antag-2 104 | OX1R Fluo8 conf inactive | CHO Ca triplic inactive | OX1R HTRF conf 64 | CHO-K1 HTRF 103
O=C(Nc1cccc(Cl)c1)Nc1ccc2c(c1)OCO2	none | OX1R Fluo8 conf inactive | CHO Ca triplic inactive
C=CCN1C(=O)/C(=C/c2ccc(O)c(OC)c2)S/C1=N/c1nccs1	M1 ag parental 17, CHO-K1 Ca antag 24, OX1R antag-2 89 | OX1R Fluo8 conf 36 | CHO Ca triplic inactive | OX1R HTRF conf 66 | CHO-K1 HTRF inactive
O=C(/C=C/c1cccs1)c1ccco1	none (no result: OX1R antag-1, OX1R antag-2, CHO parental Ca)
